This is an account of results in ChEMBL document CHEMBL1124057, “Synthesis of arginine-vasopressins, modified in positions 1 and 2, as antagonists of the vasopressor response to the parent hormone” (J Med Chem, 1988).

Molecules are shown by their SMILES. *1 amine or outer side, *2 acyl side, *3 side chain or, on linkers, in order; H or OH if unused. Where a SMILES comes first, the peptide text is derived from it. Bridges are numbered along the chain shown (N, C = ends). [ ]: non-standard residue; d: D form. X9 = O=C(CC1(S[*:3])CCC(c2ccccc2)CC1)[C@H](Cc1ccc(O)cc1)N([C@@H](Cc1ccccc1)C(=O)[*:2])[*:1]; X5 = CN1CCC(CC(=O)[C@H](Cc2ccc(O)cc2)N([C@@H](Cc2ccccc2)C(=O)[*:2])[*:1])(S[*:3])CC1; X8 = CC1CCC(CC(=O)[C@H](Cc2ccc(O)cc2)N([C@@H](Cc2ccccc2)C(=O)[*:2])[*:1])(S[*:3])CC1; X1 = CC(C)(C)C1CCC(CC(=O)[*:1])(S[*:2])CC1; X4 = O=C(CC1(S[*:2])CCC(c2ccccc2)CC1)[*:1]; X2 = CC1CCC(CC(=O)[*:1])(S[*:2])CC1; X3 = CN1CCC(CC(=O)[*:1])(S[*:2])CC1; X6 = O=C(CC1(S[*:2])CCCCC1)[*:1]

The test system of series [1] is Rattus norvegicus. Nature of the series: Agonistic activity was determined according to a four-point dosage schedule in anesthetized rat (vasopressor assay). In kind it is functional.
Series [2] deals with Rattus norvegicus. The series can be described thus: Antidiuretic potency was tested in rat by intravenous injection and the change of conductivity of secreted urine was measured (agonistic experiment). It counts as functional. In short, it runs like this: (§1)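 Antidiuretic assay in anesthetized female Sprague-Dawley rats, with compounds given by intravenous injection. The change in conductivity of secreted urine was the effect parameter in both agonist and antagonist runs. Arginine-vasopressin (408 IU/mg) was the standard for agonism and the agonist in antagonism runs.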

For series [3], the species on record is Rattus norvegicus. The series can be described thus: Antagonist activity expressed as the effective dose that reduces the response to 2x units to equal response to 1x units of agonist (vasopressor assay). It counts as functional. In short, it runs like this:
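Vasopressor antagonism measured in anesthetized, dibenamine-treated rats, with arginine-vasopressin (408 IU/mg) as the challenging agonist. Potency is given as the effective dose (ED), the antagonist dose in nmol/kg body weight.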

The test system of series [4] is Rattus norvegicus. The series can be described thus: Antidiuretic potency was tested in rat by intravenous injection and the change of conductivity of secreted urine was measured (antagonistic experiment). In kind it is functional. In short, it runs like this:
as §1

Series [5] can be described thus: The time for complete recovery of the AVP effect was measured. It counts as ADME.
For series [6], the system named is Rattus norvegicus. Nature of the series: Antidiuretic potency was tested in rat by intravenous injection and the change of conductivity of secreted urine was measured (antagonistic experiment); Weak, inconsistent. In kind it is functional, organism-based. In short, it runs like this: as §1

`CC(C)(C)C1CCC2(CC1)CC(=O)N[C@@H](Cc1ccc(O)cc1)C(=O)N[C@@H](Cc1ccccc1)C(=O)N[C@@H](CCC(N)=O)C(=O)N[C@@H](CC(N)=O)C(=O)N[C@H](C(=O)N1CCC[C@H]1C(=O)N[C@@H](CCCN=C(N)N)C(=O)NCC(N)=O)CSS2` (some centres undefined) (YFQNCPRG-NH2; linker N-5 via X1) [listing 1 of 2 here]: the Agonism in the series on Rattus norvegicus [1] is listed as 0.04 IU mg-1; with Rattus norvegicus [2], 0.13 IU mg-1. Also, the ED in the series filed under Rattus norvegicus [3] is 2 nmol/kg. Besides, the Antagonism with Rattus norvegicus [4] is 0.

In the case of `CC1CCC2(CC1)CC(=O)N[C@@H](Cc1ccc(O)cc1)C(=O)N[C@@H](Cc1ccccc1)C(=O)N[C@@H](CCC(N)=O)C(=O)N[C@@H](CC(N)=O)C(=O)N[C@H](C(=O)N1CCC[C@H]1C(=O)N[C@@H](CCCN=C(N)N)C(=O)NCC(N)=O)CSS2` (some centres undefined) (YFQNCPRG-NH2; linker N-5 via X2) [listing 1 of 2 here], the Agonism was 0 IU mg-1 in the series with Rattus norvegicus [1] and 0.14 IU mg-1 in the series on Rattus norvegicus [2]. The ED in the series listed under Rattus norvegicus [3] is listed as 1.04 nmol/kg.

Take `COc1ccc(C[C@@H]2NC(=O)CC3(CCN(C)CC3)SSC[C@@H](C(=O)N3CCC[C@H]3C(=O)N[C@@H](CCCN=C(N)N)C(=O)NCC(N)=O)NC(=O)[C@H](CC(N)=O)NC(=O)[C@H](CCC(N)=O)NC(=O)[C@H](Cc3ccccc3)NC2=O)cc1` (Y(Me)FQNCPRG-NH2; linker N-5 via X3) [listing 1 of 2 here]: in series [5], the Time is 110 min.

In the case of `NC(=O)CC[C@@H]1NC(=O)[C@H](Cc2ccccc2)NC(=O)[C@H](Cc2ccc(O)cc2)NC(=O)CC2(CCC(c3ccccc3)CC2)SSC[C@@H](C(=O)N2CCC[C@H]2C(=O)N[C@@H](CCCN=C(N)N)C(=O)NCC(N)=O)NC(=O)[C@H](CC(N)=O)NC1=O` (some centres undefined) (YFQNCPRG-NH2; linker N-5 via X4) [listing 1 of 2 here], the Agonism in the series on Rattus norvegicus [1] is reported as 0 IU mg-1; in the series on Rattus norvegicus [2], 0.44 IU mg-1. In the series listed under Rattus norvegicus [3], this compound gave an ED of 2 nmol/kg.

Compound `COc1ccc(C[C@@H]2NC(=O)CC3(CCCCC3)SSC[C@@H](C(=O)N3CCC[C@H]3C(=O)N[C@@H](CCCN=C(N)N)C(=O)NCC(N)=O)NC(=O)[C@H](CC(N)=O)NC(=O)[C@H](CCC(N)=O)NC(=O)[C@H](Cc3ccccc3)NC2=O)cc1` (Y(Me)FQNCPRG-NH2; linker N-5 via X6) [listing 1 of 2 here] gave a Time in series [5] of 126 min.

On to `COc1ccc(C[C@@H]2NC(=O)CC3(CCC(C)CC3)SSC[C@@H](C(=O)N3CCC[C@H]3C(=O)N[C@@H](CCCN=C(N)N)C(=O)NCC(N)=O)NC(=O)[C@H](CC(N)=O)NC(=O)[C@H](CCC(N)=O)NC(=O)[C@H](Cc3ccccc3)NC2=O)cc1` (some centres undefined) (Y(Me)FQNCPRG-NH2; linker N-5 via X2) [listing 1 of 2 here], for which the Agonism with Rattus norvegicus [1] is 0 IU mg-1; with Rattus norvegicus [2] it was 0.7 IU mg-1. Also, the ED in the series filed under Rattus norvegicus [3] worked out at 1.5 nmol/kg. Moreover, the Antagonism in the series with Rattus norvegicus [4] was determined as 0.

`CC1CCC2(CC1)CC(=O)N[C@@H](Cc1ccc(O)cc1)C(=O)N[C@@H](Cc1ccccc1)C(=O)N[C@@H](CCC(N)=O)C(=O)N[C@@H](CC(N)=O)C(=O)N[C@H](C(=O)N1CCC[C@H]1C(=O)N[C@@H](CCCN=C(N)N)C(=O)NCC(N)=O)CSS2` (some centres undefined) (YFQNCPRG-NH2; linker N-5 via X2) [listing 2 of 2 here]: the Time in series [5] stood at 214 min.

In series [5], `COc1ccc(C[C@@H]2NC(=O)CC3(CCC(c4ccccc4)CC3)SSC[C@@H](C(=O)N3CCC[C@H]3C(=O)N[C@@H](CCCN=C(N)N)C(=O)NCC(N)=O)NC(=O)[C@H](CC(N)=O)NC(=O)[C@H](CCC(N)=O)NC(=O)[C@H](Cc3ccccc3)NC2=O)cc1` (some centres undefined) (Y(Me)FQNCPRG-NH2; linker N-5 via X4) [listing 1 of 2 here] came in with a Time of over 180 min.

`CC1CCC2(CC1)CC(=O)[C@H](Cc1ccc(O)cc1)N[C@@H](Cc1ccccc1)C(=O)N[C@@H](CCC(N)=O)C(=O)N[C@@H](CC(N)=O)C(=O)N[C@H](C(=O)N1CCC[C@H]1C(=O)N[C@@H](CCCN=C(N)N)C(=O)NCC(N)=O)CSS2` (some centres undefined) (H-[X8]QNCPRG-NH2; disulfide 1-4): the Antagonism result in the series with Rattus norvegicus [6] is “Weak”.

For the compound `COc1ccc(C[C@@H]2NC(=O)CC3(CCC(C)CC3)SSC[C@@H](C(=O)N3CCC[C@H]3C(=O)N[C@@H](CCCN=C(N)N)C(=O)NCC(N)=O)NC(=O)[C@H](CC(N)=O)NC(=O)[C@H](CCC(N)=O)NC(=O)[C@H](Cc3ccccc3)NC2=O)cc1` (some centres undefined) (Y(Me)FQNCPRG-NH2; linker N-5 via X2) [listing 2 of 2 here], the Time in series [5] is recorded as over 140 min.

`CN1CCC2(CC1)CC(=O)[C@H](Cc1ccc(O)cc1)N[C@@H](Cc1ccccc1)C(=O)N[C@@H](CCC(N)=O)C(=O)N[C@@H](CC(N)=O)C(=O)N[C@H](C(=O)N1CCC[C@H]1C(=O)N[C@@H](CCCN=C(N)N)C(=O)NCC(N)=O)CSS2` (H-[X5]QNCPRG-NH2; disulfide 1-4): the Agonism stood at 0.4 IU mg-1 in the series with Rattus norvegicus [1] and 0.87 IU mg-1 with Rattus norvegicus [2]. Further, the ED in the series filed under Rattus norvegicus [3] is recorded as 0 nmol/kg. The same compound gave an Antagonism with Rattus norvegicus [4] of 0.

With `COc1ccc(C[C@@H]2NC(=O)CC3(CCC(C(C)(C)C)CC3)SSC[C@@H](C(=O)N3CCC[C@H]3C(=O)N[C@@H](CCCN=C(N)N)C(=O)NCC(N)=O)NC(=O)[C@H](CC(N)=O)NC(=O)[C@H](CCC(N)=O)NC(=O)[C@H](Cc3ccccc3)NC2=O)cc1` (some centres undefined) (Y(Me)FQNCPRG-NH2; linker N-5 via X1) [listing 1 of 2 here], the Agonism in the series on Rattus norvegicus [1] came out at 0 IU mg-1; with Rattus norvegicus [2], 0.095 IU mg-1. This compound also had an ED in the series listed under Rattus norvegicus [3] of 1 nmol/kg. The Antagonism in the series on Rattus norvegicus [4] is 0.

As to `NC(=O)CC[C@@H]1NC(=O)[C@H](Cc2ccccc2)NC(=O)[C@H](Cc2ccc(O)cc2)NC(=O)CC2(CCC(c3ccccc3)CC2)SSC[C@@H](C(=O)N2CCC[C@H]2C(=O)N[C@@H](CCCN=C(N)N)C(=O)NCC(N)=O)NC(=O)[C@H](CC(N)=O)NC1=O` (some centres undefined) (YFQNCPRG-NH2; linker N-5 via X4) [listing 2 of 2 here], in series [5], the Time is on record as over 180 min.

For the compound `COc1ccc(C[C@@H]2NC(=O)CC3(CCC(c4ccccc4)CC3)SSC[C@@H](C(=O)N3CCC[C@H]3C(=O)N[C@@H](CCCN=C(N)N)C(=O)NCC(N)=O)NC(=O)[C@H](CC(N)=O)NC(=O)[C@H](CCC(N)=O)NC(=O)[C@H](Cc3ccccc3)NC2=O)cc1` (some centres undefined) (Y(Me)FQNCPRG-NH2; linker N-5 via X4) [listing 2 of 2 here], the Agonism with Rattus norvegicus [1] is 0 IU mg-1; with Rattus norvegicus [2], 1.6 IU mg-1. For the same compound, the ED in the series filed under Rattus norvegicus [3] is given as 2 nmol/kg.

`COc1ccc(C[C@@H]2NC(=O)CC3(CCCCC3)SSC[C@@H](C(=O)N3CCC[C@H]3C(=O)N[C@@H](CCCN=C(N)N)C(=O)NCC(N)=O)NC(=O)[C@H](CC(N)=O)NC(=O)[C@H](CCC(N)=O)NC(=O)[C@H](Cc3ccccc3)NC2=O)cc1` (Y(Me)FQNCPRG-NH2; linker N-5 via X6) [listing 2 of 2 here] returned an Agonism with Rattus norvegicus [1] of 0 IU mg-1.

For the compound `NC(=O)CC[C@@H]1NC(=O)[C@H](Cc2ccccc2)N[C@@H](Cc2ccc(O)cc2)C(=O)CC2(CCC(c3ccccc3)CC2)SSC[C@@H](C(=O)N2CCC[C@H]2C(=O)N[C@@H](CCCN=C(N)N)C(=O)NCC(N)=O)NC(=O)[C@H](CC(N)=O)NC1=O` (some centres undefined) (H-[X9]QNCPRG-NH2; disulfide 1-4), in the series on Rattus norvegicus [6], the Antagonism entry was “Weak”.

Regarding `COc1ccc(C[C@@H]2NC(=O)CC3(CCN(C)CC3)SSC[C@@H](C(=O)N3CCC[C@H]3C(=O)N[C@@H](CCCN=C(N)N)C(=O)NCC(N)=O)NC(=O)[C@H](CC(N)=O)NC(=O)[C@H](CCC(N)=O)NC(=O)[C@H](Cc3ccccc3)NC2=O)cc1` (Y(Me)FQNCPRG-NH2; linker N-5 via X3) [listing 2 of 2 here], the Agonism was 0 IU mg-1 with Rattus norvegicus [1] and 0.23 IU mg-1 in the series with Rattus norvegicus [2]. Besides, the ED in the series filed under Rattus norvegicus [3] was 3.6 nmol/kg.

Take `COc1ccc(C[C@@H]2NC(=O)CC3(CCC(C(C)(C)C)CC3)SSC[C@@H](C(=O)N3CCC[C@H]3C(=O)N[C@@H](CCCN=C(N)N)C(=O)NCC(N)=O)NC(=O)[C@H](CC(N)=O)NC(=O)[C@H](CCC(N)=O)NC(=O)[C@H](Cc3ccccc3)NC2=O)cc1` (some centres undefined) (Y(Me)FQNCPRG-NH2; linker N-5 via X1) [listing 2 of 2 here]: in series [5], the Time was over 115 min.

Regarding `CC(C)(C)C1CCC2(CC1)CC(=O)N[C@@H](Cc1ccc(O)cc1)C(=O)N[C@@H](Cc1ccccc1)C(=O)N[C@@H](CCC(N)=O)C(=O)N[C@@H](CC(N)=O)C(=O)N[C@H](C(=O)N1CCC[C@H]1C(=O)N[C@@H](CCCN=C(N)N)C(=O)NCC(N)=O)CSS2` (some centres undefined) (YFQNCPRG-NH2; linker N-5 via X1) [listing 2 of 2 here], the Time in series [5] came out at 125 min.
